STAT3 act-1 – IL-6 driven STAT3 reporter potentiators, primary screen, U3A cells, luciferase, luminescence, MLSCN library; 190,000 tested, 0.91% active; AID 871, 2007; activation (% of control), % at 5.6 µM; IL-6 STAT3-luciferase reporter; 100% = signal with IL-6 EC80 alone;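 active means activation above the screen-wide mean of compound activation plus 3 SD, cut at about 130% in these data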
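Detection: reporter luminescence signal / Assay system: STAT1-lacking human U3A cells, STAT3 luciferase reporter / Incubation: compound pre-incubation 1 h before IL-6, then 6 h stimulation at 37 °C / Control set: IL-6-only high control / Read-out: % activation relative to IL-6 control / Probe or stimulus: Interleukin-6, 33 ng/mL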
MT stabilize HCS – microtubule stabilizers in HeLa cells, primary screen, imaging, high-content imaging. HeLa tubulin immunostaining HCS, 24 h; share of cells brighter than vehicle mean+2SD. % tubulin-high responders, % at 10 µM. 200,000 tested, 0.83% active. AID 2205, 2009;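 active means plate Z-score above 3 for both tubulin-high and condensed-nucleus cell shares, with cell loss under 80%, at 10 µM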;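 further: anti alpha tubulin signal scored within the nucleus-defined area of each cell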
b-catenin transl – modulators of beta-catenin nuclear translocation, primary screen, imaging, HeLa cells, immunofluorescence, high-content; nuclear translocation activity, % at 5 µM; 190,000 tested, 0.3% active;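 active means nuclear translocation activity above 50% at 5 µM, with a well cell count of 50 or more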;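 further: per-cell ratio of nuclear to cytoplasmic median beta-catenin stain intensity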
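test system = HeLa cells, endogenous beta-catenin | dosing = single 5 µM dose plus 0.02–20 µM confirmation series | times = compound treatment 24 h, 37°C, 5% CO2 | technique = beta-catenin immunofluorescence imaging with DAPI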
STAT1 inh – STAT1 signaling inhibitors, primary screen, cell-based, HTS, luciferase reporter | NIH 3T3 STAT1-luciferase reporter, IFN-gamma, luminescence | inhibition, % at 5.5 µM | 200,000 tested, 0.35% active | AID 920, 2007;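 active means inhibition above a set limit, the mean inhibition across all tested compounds plus 3 SD, cut at about 34% in these data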
STAT3 blocker – IL-6 driven STAT3 reporter inhibitors, primary screen, U3A cells, luciferase, luminescence, MLSCN library | IL-6 STAT3-luciferase reporter; host cell line lacks STAT1 | 190,000 tested, 0.89% active | AID 862, 2007 | inhibition, % at 5.5 µM;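 active means inhibition above the mean inhibition across all screened compounds plus 3 SD, cut at about 44% in these data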
STAT3 act-2 – STAT3 reporter potentiators, retest of hits, confirmation, U3A cells, luciferase, luminescence | shares compounds with STAT3 act-1 | IL-6 potentiation; U3A cells lack STAT1; 100 means same as IL-6 alone | potentiation (% of control), % at 5.7 µM | 1,200 tested, 64% active | AID 1267, 2008;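 active means percent activation of the STAT3 luciferase reporter above a set limit taken from the earlier primary screen, cut at about 130% in these data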
NFkB act STAT3ct – NF-kB reporter activators in human cells, counter-screen for STAT3 activator project. activation (% of control), % at 5.7 µM. AID 1309, 2008. shares compounds with STAT3 act-1. NF-kappaB reporter activation. 1,200 tested, 11% active; in the data active means activation above about 120%;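 further: reporter induced by TNF-alpha stimulation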
STAT1 act STAT3c – STAT1 reporter activators, IFN-gamma induced, counter-screen for STAT3 activator project, cell-based, NIH 3T3, luciferase luminescence | shares compounds with STAT3 act-1 | NIH 3T3 STAT1-luciferase reporter | activation (% of control), % at 5.7 µM | 1,200 tested, 13% active;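 active means activation above the solvent-only control well mean plus 3 SD, set per screening run, cut at about 120% in these data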
Of the large screens only hits and unclear results are named; the others gave an inactive call (follow-up assays come after a bar, where shown). Most compounds without a hit are left out; they make up all but 2.4% or so of the library.

Clc1ccc(Nc2nc(-c3cccnc3)cs2)cc1	STAT3 act-1 192 | STAT3 act-2 179 | NFkB act STAT3ct 122 | STAT1 act STAT3c 139
O=C(N/N=C/c1cccnc1)c1cc(-c2cccs2)nc2ccccc12	none (no result: b-catenin transl)
O=C(Cn1nc(Cc2cccnc2)c2ccccc2c1=O)Nc1ccccc1F	none (no result: STAT3 act-1, MT stabilize HCS, STAT1 inh, STAT3 blocker)
Cc1cc(C)n(-c2nnc3n2N=C(c2c[nH]c4ccccc24)CS3)n1	STAT3 act-1 158 (no result: b-catenin transl) | STAT3 act-2 154 | NFkB act STAT3ct inactive | STAT1 act STAT3c inactive
COc1ccc(C2C(=O)c3ccccc3C2=O)cc1	none (no result: b-catenin transl)
CC(C)c1ccc(NC(=O)C(c2ccccc2)N(Cc2ccco2)C(=O)CC2NC(=O)NC2=O)cc1 (stereo unspecified)	none (no result: b-catenin transl)
Nc1nc(CN2CCCCCC2)nc(Nc2ccccc2)n1	none
COC(=O)c1sccc1NC(=O)c1ccc(OC)cc1	none
O=c1c2ccccc2nc(SCc2nc3ccccc3s2)n1CCCO	STAT3 act-1 137 | STAT3 act-2 151 | NFkB act STAT3ct 121 | STAT1 act STAT3c 151
COc1ccccc1-c1nc(SCC(=O)O)n[nH]1	STAT3 act-1 137 | STAT3 act-2 inactive | NFkB act STAT3ct inactive | STAT1 act STAT3c inactive
Cc1ccc(C(=O)Nc2cc(Cl)ccc2OC(=O)c2ccc(C)cc2)cc1	STAT3 act-1 140 | STAT3 act-2 inactive | NFkB act STAT3ct inactive | STAT1 act STAT3c inactive
O=C/C(=C\Nc1ccc(C(=O)N2CCOCC2)cc1)c1nc2ccccc2o1	STAT3 act-1 161 | STAT3 act-2 153 | NFkB act STAT3ct inactive | STAT1 act STAT3c inactive
CCCc1cc(C(=O)OC)c2ccccc2n1	none (no result: b-catenin transl)
Cn1c(=O)c([N+](=O)[O-])c(NCC2CCCO2)c2ccccc21 (stereo unspecified)	none (no result: STAT3 act-1, MT stabilize HCS, STAT1 inh, STAT3 blocker)
C/C(CC(=O)Nc1ccc(Cl)c(Cl)c1)=N\NC(=O)C(=O)N1CCCCC1	none
Clc1ccc(C2=NNC(=NCc3ccc4c(c3)OCO4)SC2)cc1	none
CCn1c(SCC(=O)N/N=C/C=C\c2ccccc2[N+](=O)[O-])nnc1-c1ccccc1	STAT3 act-1 142 | STAT3 act-2 150 | NFkB act STAT3ct inactive | STAT1 act STAT3c inactive
O=C(NCc1ccc2c(c1)OCO2)C1CC(c2ccc(Cl)cc2)=NO1 (stereo unspecified)	none
O=C(Nc1cc(C(F)(F)F)ccc1Cl)c1ccncc1	none
COc1ccc(C2CC3(CC(C)(C)NC(=S)N3)Oc3cc(O)cc(C)c32)cc1OC (stereo unspecified)	STAT3 act-1 active | STAT3 act-2 693 | NFkB act STAT3ct inactive | STAT1 act STAT3c 121
CC(C)Cc1cc(C(=O)Nc2cc(C(F)(F)F)ccc2Cl)no1	STAT3 act-1 143 | STAT3 act-2 inactive | NFkB act STAT3ct inactive | STAT1 act STAT3c inactive
CCN(CC)CCN1C(=O)C(=O)/C(=C(/O)c2c(C)[nH]c(C(=O)OC)c2C)C1c1cccnc1 (stereo unspecified)	none
O=C(Nc1nccs1)C1Cc2ccccc2CN1S(=O)(=O)c1ccc(F)cc1 (stereo unspecified)	STAT3 act-1 138 | STAT3 act-2 inactive | NFkB act STAT3ct 126 | STAT1 act STAT3c 148
O=C(Nc1ccccc1O)c1ccc(Cl)cc1	STAT3 act-1 152 | STAT3 act-2 141 | NFkB act STAT3ct inactive | STAT1 act STAT3c inactive
CC(=O)Nc1ccc(NC(=O)CN(c2ccc([N+](=O)[O-])cc2)S(=O)(=O)c2ccccc2)cc1	none
O=C(CN1CCOCC1)Nc1ncc(Cc2ccccc2Cl)s1	none
O=C1Cn2c(nc3ccccc32)N1c1cccc(C(F)(F)F)c1	STAT3 act-1 136 (no result: b-catenin transl) | STAT3 act-2 inactive | NFkB act STAT3ct inactive | STAT1 act STAT3c inactive

Assay outcomes deposited in PubChem by several laboratories.
